SR-BI HDL uptake = mouse SR-BI HDL lipid transfer inhibition; ldlA[mSR-BI] CHO cells, DiI-HDL uptake fluorescence, 3 h; 320,000 compounds, 0.96% hits; Q61009; inhibition, % at 12.5 µM;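 active = mean replicate inhibition of at least 70% and a set share of replicates each scoring 70 or more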;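 also: 0% = median of neutral control wells and 100% = median of positive control wells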
SR-BI uptake up = SR-BI HDL lipid transfer activation; activation, % at 12.5 µM; 320,000 compounds, 0.096% hits; CHO ldlA[mSR-BI] cells, DiI-HDL uptake fluorescence, 3 h; 100 = double the neutral-control signal;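 active = mean replicate activation of at least 60% and every replicate at or above 60%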;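 also: 0% = median plate neutral-control signal and 100% = twice that signal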
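Material: SR-BI-overexpressing, LDLR-lacking CHO cells | Dosing: Single compound concentration, delivered by pin transfer | Probe or stimulus: Labelled HDL, 10 µg/mL | Signal: Bottom-read cell fluorescence after medium removal, ex 550/em 595 nm | Schedule: 3 h, 37 °C | Evaluation: HDL uptake via cellular fluorescence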
PKA-R2B activ = activates the human PKA-R2B holoenzyme complex; P22694+P31323; PKA-R2B holoenzyme dissociation, Cy5-IP20 fluorescence polarization; R2B truncated from residue 108, S112A mutant; 0% DMSO only, 100% 113 µM cGMP; activation, % at 11.4 µM; 340,000 compounds, 0.079% hits;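 active = activation above a cutoff set at the mean over all compounds plus 3 SD, cut at about 18% in these data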;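 also: higher means more holoenzyme dissociation and a rise in polarization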
Target sequence (P31323 whole entry, looked up, other chains not shown, the tested form may be a part): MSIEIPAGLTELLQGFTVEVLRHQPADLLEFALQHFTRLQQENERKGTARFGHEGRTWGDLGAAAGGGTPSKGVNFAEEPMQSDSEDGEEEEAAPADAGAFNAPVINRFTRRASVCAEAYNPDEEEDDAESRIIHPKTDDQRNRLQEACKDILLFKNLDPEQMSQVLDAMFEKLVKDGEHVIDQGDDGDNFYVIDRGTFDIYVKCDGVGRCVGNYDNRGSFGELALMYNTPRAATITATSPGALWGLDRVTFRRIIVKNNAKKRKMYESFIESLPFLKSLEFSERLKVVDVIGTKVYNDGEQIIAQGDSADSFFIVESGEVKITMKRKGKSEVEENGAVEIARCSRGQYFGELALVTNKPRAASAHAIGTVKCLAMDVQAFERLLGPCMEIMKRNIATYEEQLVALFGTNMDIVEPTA
PKA-R1A activ = activates the PKA-R1A holoenzyme complex; P00514+P68181; PKA-R1A dissociation, Cy5-IP20 fluorescence polarization; scaled: DMSO 0%, 113 µM cGMP 100%; activation, % at 11.4 µM; 340,000 compounds, 0.083% hits;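 active = percent activation above the mean of all tested compounds plus 3 SD, cut at about 19% in these data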;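 also: higher means more PKAc released from R1A so a rise in polarization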
Vif imaging = inhibitors of HIV Vif | HEK293T cells, Vif self-association by quenched fluorescence, imaging, 24 h | inhibition, % at 7.49 µM | 340,000 compounds, 0.35% hits; in the data active = inhibition above about 50%, passing the limit was not always enough
* hit, by the source's call; i = inactive; . = no result shown. A selection: hits, their analogues and other compounds. The true share with any hit is near 1.4%.

SMILES | SR-BI HDL uptake | SR-BI uptake up | PKA-R2B activ | PKA-R1A activ | Vif imaging
COc1ccc(Cl)cc1NC(=S)Nc1ccccc1C | 9.4 | -9.4 | -5.4 | 0.0 | 2.3
CCSc1ccc([C@@H]2[C@@H]3C(=O)N(C)C(=O)[C@@H]3[C@]3(C(=O)OC)CCCCN23)cc1OC | -67.4 | 67.4* | -5.8 | 3.2 | -1.8
Nc1ccc(N=Nc2ccccc2)cc1[N+](=O)[O-] | 61.7 | -61.7 | -11.7 | -6.4 | 9.5
COc1ccc(NC(=O)C2(C)CCN2Cc2cccc(OC)c2OC)cc1OC (centres undefined) | . | . | . | . | -5.0
Cc1ccc(C(=O)NC(N2CCCC2)C(Cl)(Cl)Cl)cc1 (centres undefined) | 1.5 | -1.5 | -3.4 | -5.1 | 56.4*
COc1cc(/C=C(/C#N)C(=O)NC(C)c2ccccc2)cc(OC)c1O (centres undefined) | 5.8 | -5.8 | 6.3 | 0.9 | 54.0*
Cc1ccc(-c2[nH]nc(N)c2N=Nc2ccccc2C)cc1 | 75.9* | -75.9 | -3.1 | -1.4 | 1.2
CCNS(=O)(=O)c1ccc(NC(=S)NCC2CCCO2)cc1 (centres undefined) | 17.4 | -17.4 | -5.5 | 4.0 | -3.8
COc1ccc2nc(N3C(=O)C(O)=C(C(=O)c4ccco4)C3c3ccc(C)o3)sc2c1 (centres undefined) | 4.9 | -4.9 | -16.4 | -13.5 | -13.0
Cc1nc(N2CCC(C)CC2)c2nnn(Cc3ccccc3)c2n1 | 81.5* | -81.5 | -12.5 | -4.9 | -13.0
CCN(CC)S(=O)(=O)c1cccc(C(=O)N/N=C/c2ccc(O)c(O)c2O)c1 | 1.4 | -1.4 | -13.3 | -15.5 | 7.0
O=Nc1c(-c2c(O)[nH]c3cc(Br)ccc23)[nH]c2ccccc12 | 118.2* | -118.1 | -5.1 | -12.8 | -3.0
COc1ccc(C(=O)Nc2ccc(C(=O)NCCc3ccc(OC)c(OC)c3)cc2)cc1 | 79.0* | -79.0 | -13.9 | -4.5 | -15.6
Cn1c(=O)n(CCc2ccccc2)c(=O)c2c1nc1n2CCCN1CCc1ccccc1 | i | 505.8* | 13.3 | -7.4 | -21.4
Cc1c(N=Nc2c(-c3ccc([N+](=O)[O-])cc3)[nH]n(C(N)=S)c2=O)cccc1[N+](=O)[O-] | 91.8* | -91.7 | -5.8 | 0.3 | 10.8
CCc1cccc2cc3c(N)c(C(=O)Nc4ccc(S(=O)(=O)N5CCCC5)cc4)sc3nc12 | 41.7 | -41.7 | -11.5 | 11.6 | 68.4*
COc1ccc(C=C2CS(=O)(=O)CC(=Cc3ccc(OC)cc3)C2=O)cc1 | . | . | -4.7 | -3.3 | 111.6*
CCCn1nc(NC(=O)c2cccs2)c2cc3cc(OC)ccc3nc21 | 66.1 | -66.1 | -17.3 | -10.1 | 0.6
CCOc1ccc2nc(S(=O)(=O)NC(=O)C3(C)CCN3C(=O)CCc3cccs3)sc2c1 (centres undefined) | . | . | . | . | 36.4
CC(=O)c1ccc(NC(=O)CSc2nc(C3CC3)nc3ccccc23)cc1 | 16.2 | -16.2 | -8.4 | 1.8 | 51.0*
CCOC(=O)N1CCN(S(=O)(=O)c2ccc(C(=O)NNc3nc4c(C)cccc4s3)cc2)CC1 | 102.5* | -102.5 | 8.3 | 4.9 | 9.4
O=C(CN1c2ccccc2Sc2ccccc21)NNC(=S)Nc1ccc(Cl)cc1 | 63.0 | -63.0 | -0.9 | 1.2 | 0.0
COc1cccc(C(C(=O)NC2CCCC2)N(C(=O)c2ccco2)c2ccccc2)c1OC (centres undefined) | . | . | -0.3 | -6.8 | 2.7
Cc1ccccc1-c1cnc(C(O)c2c(C)cccc2C)[nH]1 (centres undefined) | . | . | . | . | 3.2
CCOC(=O)c1sc(-c2ccccc2)cc1N | -3.0 | 3.0 | 8.5 | -17.7 | 17.6
SMILES | SR-BI HDL uptake | SR-BI uptake up | PKA-R2B activ | PKA-R1A activ | Vif imaging
CC1(C)C2CC[C@]3(C)C(CC=C4[C@@H]5C[C@@](C)(CO)[C@@H](O)C[C@]5(C(=O)O)CC[C@]43C)[C@@]2(C)CC[C@@H]1O (some centres undefined) | . | . | . | . | 67.3*
CCCC1CCC(c2ccc(C(=O)NN)cc2)CC1 (centres undefined) | -160.9 | 161.0* | -2.4 | -6.2 | -5.4
NNC(=O)c1cc2c(s1)-c1cc(Cl)ccc1SC2 | 99.5* | -99.5 | . | . | .
N#Cc1c(NC(=O)c2ccccc2)sc2c1CCCCC2 | 78.5* | -78.5 | -3.8 | -0.9 | 5.4
CC(NC(C(=O)c1ccccc1)c1ccccc1)c1ccccc1 (centres undefined) | 7.9 | -7.9 | -2.6 | -9.5 | 8.8
CN1CCN(c2ccc(S(=O)(=O)N3CCCCC3)cc2NC(=O)c2ccc(F)cc2F)CC1 | -11.6 | 11.6 | -1.1 | 3.3 | 1.7
